Assays:
[1] = Partition coefficient (logP); type: physicochemical; details: octanol/water
In short: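 Octanol/water log P was estimated by calculation with commercial software, not measured experimentally.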

Homo sapiens = species on record: Homo sapiens; test: Inhibitory activity against production of leukotriene B4 in isolated human polymorphonuclear leukocytes; type: functional
In short: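 Leukotriene biosynthesis in human polymorphonuclear leukocytes was started with calcium ionophore A23187, and LTB₄ was quantified by radioimmunoassay. Inhibition curves came from five-point titrations fitted with a four-parameter algorithm to give IC50. Compounds were generally tested at least in duplicate, with the IC50 reported as the mean of all determinations.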

Mus musculus [2] = test: Tested for ability to inhibit the topical inflammatory response in the topical mouse ear(TME) model; type: functional
In short: (§1)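 Mice received 25 μL on the inner surface of one ear, with five mice per group. Compound was applied in acetone/pyridine/water 97:2:1 together with 200 μg/mL PMA as irritant. Controls received vehicle alone or vehicle with PMA. Solvent was evaporated at room temperature. After 4 h, 6-mm ear punches were weighed wet to measure edema. ED50 came from four-point titrations.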

Mus musculus [3] = test: Tested for its ability to inhibit the topical inflammatory response in the topical mouse ear(TME) model; type: functional; in short: as §1

Structure (SMILES) | logP [1] | IC50 (Homo sapiens) | ED50 (Mus musculus [2]) | ED50 (Mus musculus [3])
OCc1ccccc1NCc1c(O)ccc2c1CCCO2 | 2.4 | 17000 nM | 0.6 uM site-1 | 
OCc1ccccc1SCc1cc2c(cc1O)CCCO2 | 3.6 | 1400 nM |  | 
COc1ccc(O)c(CNc2ccc(F)cc2F)c1 | 3.5 | 1300 nM |  | 
Oc1cc2ccoc2cc1CNc1ccccc1 | 3.3 | 11000 nM | 0.97 uM site-1 | 
N#Cc1ccc(NCc2cc3c(cc2O)CCCO3)cc1 | 3.6 | 1600 nM | 1.61 uM site-1 | 
COc1ccc(O)c(CNc2ccccc2)c1 | 2.8 | 4700 nM |  | 0.61 uM site-1
Oc1ccc2c(c1CNc1ccc(F)cc1F)CCCO2 | 4.2 | 1400 nM |  | 
CC(=O)c1ccc(NCc2cc3c(cc2O)CCO3)cc1 | 2.9 | 1200 nM | 0.35 uM site-1 | 
OCc1ccccc1NCc1cc2c(cc1O)CCO2 | 1.9 | 11000 nM |  | 
CC(=O)c1ccc(NCc2cc3c(cc2O)CCCO3)cc1 | 3.5 | 4100 nM | 0.35 uM site-1 | 
Oc1cc2c(cc1CNc1ccc(F)cc1F)OCCC2 | 4.2 | 1300 nM |  | 
COc1ccc(O)c(COc2ccccc2)c1 | 3.3 | 1400 nM |  | 
COc1ccc(O)c(CNc2ccc(C#N)s2)c1 | 2.7 | 2600 nM |  | 
N#Cc1ccc(NCc2cc3c(cc2O)CCO3)s1 | 2.8 | 990 nM |  | 
OCc1ccccc1NCc1cc2c(cc1O)CCCO2 | 2.4 | 21000 nM | 0.49 uM site-1 | 
CC(=O)c1ccc(NCc2c(O)ccc3c2CCCO3)cc1 | 3.5 | 11000 nM |  | 
COc1ccc(O)c(CSc2ccccc2CO)c1 | 2.9 | 8700 nM | 0.87 uM site-1 | 
OCc1ccccc1NCc1cc2occc2cc1O | 2.2 | 42000 nM | 0.44 uM site-1 | 
Oc1cc2c(cc1CNc1ccccc1)OCCC2 | 3.5 | 1700 nM | 0.67 uM site-1 | 
COc1ccc2c(c1)c(CC(=O)O)c(C)n2C(=O)c1ccc(Cl)cc1 [INDOMETHACIN] |  |  | 0.64 uM site-1 | 

Continued by falling IC50 (Homo sapiens), values first:

logP [1] | IC50 (Homo sapiens) | Structure (SMILES) | ED50 (Mus musculus [2]) | ED50 (Mus musculus [3])
3.6 | 660 nM | Oc1cc2c(cc1CNc1ccc(F)cc1F)OCC2 |  | 
4.6 | 600 nM | CCOC(=O)c1ccc(NCc2cc3c(cc2O)CCCO3)cc1 |  | 
3.9 | 590 nM | COc1ccc(O)c(CSc2ccccc2)c1 |  | 
2.9 | 490 nM | Oc1cc2c(cc1CNc1ccccc1)OCC2 |  | 
4.2 | 440 nM | CC(=O)c1ccc(SCc2cc3c(cc2O)CCCO3)cc1 |  | 
2.8 | 440 nM | N#Cc1cc(NCc2cc3c(cc2O)CCO3)cs1 |  | 
4.4 | 250 nM | COc1ccc(O)c(C/C=C/c2ccccc2)c1 | 1.08 uM site-1 | 
4 | 190 nM | OCc1ccccc1CCCc1cc2c(cc1O)CCO2 |  | 
3.5 | 130 nM | OCc1ccccc1/C=C/Cc1cc2c(cc1O)CCO2 | 0.74 uM site-1 | 
4.3 | 120 nM | COc1ccc(O)c(CCc2ccccc2)c1 |  | 
3.9 | 70 nM | O=Cc1ccccc1/C=C/Cc1cc2c(cc1O)CCO2 |  | 
4 | 60 nM | CC(=O)c1ccc(/C=C/Cc2cc3c(cc2O)CCO3)cc1 | 0.54 uM site-1 | 
